# According to ChEMBL document CHEMBL4312029, “Structure-activity relationship studies and in vitro and in vivo anticancer activity of novel 3-aroyl-1,4-diarylpyrroles against solid tumors and hematological malignancies” (Eur J Med Chem, 2020):
# Activity calls are given as the source filed them. No cut-off for these calls is given here.
# Experiments:
# T-24 [1] = assay: Cytotoxicity against human T24 cells assessed as reduction in cell viability incubated for 48 hrs by MTT assay; type: functional, cell-based; conditions: T-24, 48 h
# Tubulin = assay: Inhibition of tubulin polymerization (unknown origin) incubated for 15 mins followed by GTP addition and measured for 20 mins by spectrophotometry; type: protein-complex assay, Homo sapiens
# Outline: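 Tubulin assembly assay with tubulin at 10 µM. IC50 for inhibition of polymerization; run in duplicate or triplicate.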
# U-87 MG = assay: Cytotoxicity against human U87MG cells assessed as reduction in cell viability incubated for 48 hrs by MTS assay; type: functional, cell-based, U-87MG ATCC; conditions: for inhibition: U-87MG ATCC
# Outline: (§1)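 Increasing concentrations applied to glioblastoma and neuroblastoma lines to give dose-response viability curves; cytotoxic IC50 from triplicate experiments. Incubation 48 h, except U343MG at 72 h.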
# SW480 = assay: Cytotoxicity against human SW480 cells assessed as reduction in cell viability incubated for 48 hrs by MTT assay; type: functional, cell-based; conditions: for IC50: SW480, 48 h
# KBM5 [2] = assay: Cytotoxicity against human KBM5 cells expressing IM- sensitive wild type Bcr/Abl assessed as reduction in cell viability incubated for 48 hrs by MTT assay; type: functional, cell-based; conditions: KBM5, 48 h
# HT-29 = assay: Cytotoxicity against human HT-29 cells assessed as reduction in cell viability incubated for 48 hrs by MTT assay; type: functional, cell-based; conditions: for IC50: HT-29, 48 h
# [3] = Cytotoxicity against human LAMA84-s cells expressing IM-sensitive wild type Bcr/Abl assessed as reduction in cell viability incubated for 48 hrs by MTT assay; type: functional, cell-based
# KU812 cell line = assay: Cytotoxicity against human KU812 cells expressing IM- sensitive wild type Bcr/Abl assessed as reduction in cell viability incubated for 48 hrs by MTT assay; type: functional, cell-based; conditions: KU812, 48 h
# [4] = Cytotoxicity against IM resistant human LAMA84-r cells assessed as reduction in cell viability incubated for 48 hrs by MTT assay; type: functional, cell-based
# T98G = assay: Cytotoxicity against human T98G cells assessed as reduction in cell viability incubated for 48 hrs by MTS assay; type: functional, cell-based; outline: as §1
# [5] = Cytotoxicity against human SK-N-BE cells assessed as reduction in cell viability incubated for 48 hrs by MTT assay; type: functional, cell-based; outline: as §1
# [6] = Cytotoxicity against human SK-N-BE(2)C cells assessed as reduction in cell viability incubated for 48 hrs by MTT assay; type: functional, cell-based; outline: as §1
# Tubulin (Homo sapiens) = Tubulin (Homo sapiens) (UniProt P68371+Q9H4B7+P0DPH7+P68366+Q13509+Q71U36+P04350+Q3ZCM7+P07437+P68363+Q9BQE3+Q6PEY2+Q13885+Q9BVA1+Q9BUF5); assay: Inhibition of [3H]colchicine binding to tubulin (unknown origin) at 5 uM incubated for 10 mins by DEAE-cellulose filter method relative to control; type: protein-complex assay
# Homo sapiens [7] = organism: Homo sapiens; assay: (§2) Cytotoxicity against human U343MG cells assessed as reduction in cell viability incubated for 72 hrs by MTS assay; type: functional, cell-based; outline: as §1
# [8] = as §2; type: functional, cell-based; conditions: U-343MG; outline: as §1
# HCT-116 = assay: Cytotoxicity against human HCT116 cells assessed as reduction in cell viability incubated for 48 hrs by MTT assay; type: functional, cell-based; conditions: for IC50: HCT-116, 48 h
# SW-620 = assay: Cytotoxicity against human SW620 cells assessed as reduction in cell viability incubated for 48 hrs by MTT assay; type: functional, cell-based; conditions: for IC50: SW-620, 48 h
# MCF7 = assay: Cytotoxicity against human MCF7 cells assessed as reduction in cell growth incubated for 96 hrs by MTT assay; type: functional, cell-based; conditions: MCF7, 96 h
# Outline: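 Growth inhibition of human breast carcinoma cells, reported as IC50; run in duplicate or triplicate.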
# KBM5 [9] = assay: Cytotoxicity against human KBM5 cells expressing IM-resistant Bcr/Abl T315I mutant assessed as reduction in cell viability incubated for 48 hrs by MTT assay; type: functional, cell-based; conditions: KBM5, 48 h
# PBMC = assay: Cytotoxicity against human PBMC assessed as cell viability by MTT assay; type: cell-based
# T-24 [10] = assay: Antitumor activity against human T24 cells xenografted in BALB/c nu/numouse assessed as increase in Bax expression in tumor tissue at 20 mg/kg, ip administered every 2 days for 40 days and measured on day 40 by immunofluorescence analysis; type: functional, organism-based
# Outline: (§3)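 Nude mice bearing back tumors from injected T24 or ES-2 cells, treated versus saline controls. Tumors collected on Day 40 and marker expression in tumor tissue assessed by immunofluorescence staining.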
# Homo sapiens [11] = assay: Antitumor activity against human ES2 cells xenografted in BALB/c nu/nu mouse assessed as reduction in Ki67 expression in tumor tissue at 20 mg/kg, ip administered every 2 days for 40 days and measured on day 40 by immunofluorescence analysis; type: functional, organism-based; outline: as §3
# Homo sapiens [12] = assay: Antitumor activity against human ES2 cells xenografted in BALB/c nu/nu mouse assessed as increase in Bax expression in tumor tissue at 20 mg/kg, ip administered every 2 days for 40 days and measured on day 40 by immunofluorescence analysis; type: functional, organism-based; outline: as §3
# T-24 [13] = assay: Antitumor activity against human T24 cells xenografted in BALB/c nu/nu mouse assessed as reduction in Bcl2 expression in tumor tissue at 20 mg/kg, ip administered every 2 days for 40 days and measured on day 40 by immunofluorescence analysis; type: functional, organism-based; outline: as §3
# Homo sapiens [14] = assay: Antitumor activity against human ES2 cells xenografted in BALB/c nu/nu mouse assessed as reduction in CD31 expression in tumor tissue at 20 mg/kg, ip administered every 2 days for 40 days and measured on day 40 by immunofluorescence analysis; type: functional, organism-based; outline: as §3
# T-24 [15] = assay: Antitumor activity against human T24 cells xenografted in BALB/c nu/nu mouse assessed as reduction in Ki67 expression in tumor tissue at 20 mg/kg, […] days for 40 days and measured on day 40 by immunofluorescence analysis; type: functional, organism-based; outline: as §3
# Homo sapiens [16] = assay: Antitumor activity against human ES2 cells xenografted in BALB/c nu/nu mouse assessed as reduction in tumor weight at 20 mg/kg, ip administered every 2 days for 40 days and measured on day 40; type: functional, organism-based
# Outline: (§4)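 T24 or ES-2 cells injected on the backs of nude mice; saline-treated control group. Mice euthanized on Day 40, tumors excised, and tumor volume and weight measured.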
# T-24 [17] = assay: Antitumor activity against human T24 cells xenografted in BALB/c nu/nu mouse assessed as reduction in tumor weight at 20 mg/kg, ip administered every 2 days for 40 days and measured on day 40; type: functional, organism-based; outline: as §4
# T-24 [18] = assay: Antitumor activity against human T24 cells xenografted in BALB/c nu/nu mouse assessed as reduction in tumor volume at 20 mg/kg, ip administered every 2 days for 40 days and measured on day 40; type: functional, organism-based; outline: as §4
# Homo sapiens [19] = assay: Antitumor activity against human ES2 cells xenografted in BALB/c nu/nu mouse assessed as reduction in tumor volume at 20 mg/kg, ip administered every 2 days for 40 days and measured on day 40; type: functional, organism-based; outline: as §4
# T-24 [20] = assay: Antitumor activity against human T24 cells xenografted in BALB/c nu/nu mouse assessed as increase in caspase 9 expression in tumor tissue at 20 mg/kg, ip administered every 2 days for 40 days and measured on day 40 by immunofluorescence analysis; type: functional, organism-based; outline: as §3
# T-24 [21] = assay: Antitumor activity against human T24 cells xenografted in BALB/c nu/nu mouse assessed as reduction in CD31 expression in tumor tissue at 20 mg/kg, ip administered every 2 days for 40 days and measured on day 40 by immunofluorescence analysis; type: functional, organism-based; outline: as §3
# T-24 [22] = assay: Antitumor activity against human T24 cells xenografted in BALB/c nu/nu mouse assessed as increase in caspase 3 expression in tumor tissue at 20 mg/kg, ip administered every 2 days for 40 days and measured on day 40 by immunofluorescence analysis; type: functional, organism-based; outline: as §3
# Homo sapiens [23] = assay: Antitumor activity against human ES2 cells xenografted in BALB/c nu/nu mouse assessed as reduction in Bcl2 expression in tumor tissue at 20 mg/kg, ip administered every 2 days for 40 days and measured on day 40 by immunofluorescence analysis; type: functional, organism-based; outline: as §3
# Homo sapiens [24] = assay: Antitumor activity against human ES2 cells xenografted in BALB/c nu/nu mouse assessed as increase in caspase 9 expression in tumor tissue at 20 mg/kg, ip administered every 2 days for 40 days and measured on day 40 by immunofluorescence analysis; type: functional, organism-based; outline: as §3
# Homo sapiens [25] = assay: Antitumor activity against human ES2 cells xenografted in BALB/c nu/nu mouse assessed as increase in caspase 3 expression in tumor tissue at 20 mg/kg, ip administered every 2 days for 40 days and measured on day 40 by immunofluorescence analysis; type: functional, organism-based; outline: as §3
structure (smiles),measurement,setting,value
COc1cc(C(=O)c2cn(-c3cccc(N)c3)cc2-c2ccccc2F)cc(OC)c1OC,IC50,T-24 [1],34 nM
same,IC50,Tubulin,500 nM
same,Emax,U-87 MG,22%
same,IC50,U-87 MG,61 to 61.4 nM
same,inhibition,U-87 MG,Dose-dependent effect
same,inhibition,SW480,Dose-dependent effect
same,IC50,SW480,162 nM
same,IC50,KBM5 [2],18 nM
same,inhibition,HT-29,Dose-dependent effect
same,IC50,HT-29,56 nM
same,IC50,[3],15 nM
same,IC50,KU812 cell line,14 nM
same,IC50,[4],14 nM
same,Emax,T98G,38.4%
same,IC50,T98G,54 to 54.4 nM
same,inhibition,T98G,Dose-dependent effect
same,IC50,[5],244 nM
same,IC50,[6],106 nM
same,inhibition,Tubulin (Homo sapiens),90%
same,inhibition,Homo sapiens [7],Dose-dependent effect
same,Emax,[8],31%
same,IC50,[8],68.9 to 69 nM
same,inhibition,HCT-116,Dose-dependent effect
same,IC50,HCT-116,42 nM
same,inhibition,SW-620,Dose-dependent effect
same,IC50,SW-620,123 nM
same,IC50,MCF7,17 nM
same,IC50,KBM5 [9],22 nM
same,Activity,PBMC,Non-Toxic
COc1cc(C(=O)c2cn(-c3cccc(N)c3)cc2-c2ccc(N)cc2)cc(OC)c1OC,Activity,T-24 [10],Active
same,IC50,T-24 [1],12 nM
same,IC50,Tubulin,470 nM
same,inhibition,Homo sapiens [11],Active
same,Emax,U-87 MG,32%
same,IC50,U-87 MG,30.9 to 31 nM
same,inhibition,U-87 MG,Dose-dependent effect
same,inhibition,SW480,Dose-dependent effect
same,IC50,SW480,48 nM
same,IC50,KBM5 [2],14 nM
same,inhibition,HT-29,Dose-dependent effect
same,IC50,HT-29,51 nM
same,IC50,[3],10 nM
same,Activity,Homo sapiens [12],Active
same,inhibition,T-24 [13],Active
same,IC50,KU812 cell line,8 nM
same,inhibition,Homo sapiens [14],Active
same,inhibition,T-24 [15],Active
same,inhibition,Homo sapiens [16],Active
same,inhibition,T-24 [17],Active
same,IC50,[4],12 nM
same,Emax,T98G,41.3%
same,IC50,T98G,36.6 to 37 nM
same,inhibition,T98G,Dose-dependent effect
same,IC50,[5],221 nM
same,IC50,[6],56 nM
same,inhibition,Tubulin (Homo sapiens),92%
same,inhibition,T-24 [18],Active
same,inhibition,Homo sapiens [7],Dose-dependent effect
same,Emax,[8],36.3%
same,IC50,[8],11.9 to 12 nM
same,inhibition,Homo sapiens [19],Active
same,inhibition,HCT-116,Dose-dependent effect
same,IC50,HCT-116,27 nM
same,inhibition,SW-620,Dose-dependent effect
same,IC50,SW-620,28 nM
same,Activity,T-24 [20],Active
same,IC50,MCF7,14 nM
same,inhibition,T-24 [21],Active
same,Activity,T-24 [22],Active
same,inhibition,Homo sapiens [23],Active
same,Activity,Homo sapiens [24],Active
same,Activity,Homo sapiens [25],Active
same,IC50,KBM5 [9],16 nM
same,Activity,PBMC,Non-Toxic
